# Screens as filed in PubChem.
# PKD1 kinase inh: PKD1 (human) kinase inhibition; Q15139; PKD1 kinase fluorescence polarization assay; inhibition, % (concentration not given with the values); actives 0.056% (n = 200,000); AID 797; in the data active = inhibition above about 50%
# C8 TRAIL sens: sensitizes caspase-8 expressing cells to TRAIL; NB7+C8 cells + TRAIL, ATPlite viability luminescence; inhibition (viability loss, TRAIL sensitization), % at 10 µM; actives 1% (n = 360,000);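 active = compounds causing at least 50% loss of cell viability in the single-dose screen, relative to plate controls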
# Wee1 degr inh: blocks degradation of human Wee1 kinase | reporter increase, % at 5 µM | actives 1.2% (n = 220,000) | HeLa Luc-Wee1K328M stability, luciferase luminescence; 100% = proteasome inhibitor MG132 effect | AID 1321 | P30291;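 active = activation above the mean of all tested compounds plus 3 SD, set per screening run, cut at about 8.8% in these data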;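 note: cells exposed to compound for 20 h before luminescence read; 0% = DMSO alone and 100% = MG132 at 30 µM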
# Target sequence (P30291 whole entry K328M): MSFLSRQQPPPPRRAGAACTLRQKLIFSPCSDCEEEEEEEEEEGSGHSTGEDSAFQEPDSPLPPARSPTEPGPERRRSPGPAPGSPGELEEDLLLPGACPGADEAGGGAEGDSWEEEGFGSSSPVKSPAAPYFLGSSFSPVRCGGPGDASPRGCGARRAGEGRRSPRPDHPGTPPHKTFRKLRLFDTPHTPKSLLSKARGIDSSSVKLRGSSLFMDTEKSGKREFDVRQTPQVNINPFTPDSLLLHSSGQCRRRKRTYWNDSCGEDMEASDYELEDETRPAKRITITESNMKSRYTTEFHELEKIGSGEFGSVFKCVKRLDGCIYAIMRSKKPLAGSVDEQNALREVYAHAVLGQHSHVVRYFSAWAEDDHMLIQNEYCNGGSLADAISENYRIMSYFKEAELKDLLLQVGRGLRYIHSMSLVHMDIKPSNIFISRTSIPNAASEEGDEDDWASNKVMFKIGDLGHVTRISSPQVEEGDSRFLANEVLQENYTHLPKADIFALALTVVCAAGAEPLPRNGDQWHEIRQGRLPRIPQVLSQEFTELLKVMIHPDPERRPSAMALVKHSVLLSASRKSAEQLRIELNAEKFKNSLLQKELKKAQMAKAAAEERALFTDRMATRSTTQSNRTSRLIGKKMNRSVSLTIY
# FLuc inhib CS: Photinus pyralis luciferase inhibition counter-screen; ATPLite firefly luciferase biochemical luminescence, 10 min; AID 1006; actives 1.5% (n = 200,000); inhibition, % at 10 µM; P08659;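 active = inhibition above about 50% when tested at 10 µM, limit read from the data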
# FLuc act counter: affects firefly luciferase, flagging false hits in luciferase stimulation screens; P08659; ATPlite luciferase biochemical, luminescence, 10 min; 0 = ATP-free wells, 1 = DMSO control; activation factor at 10 µM; 200,000 tested, under 10 active;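 active = luciferase activation factor, scaled between plate controls, of at least 2 with compound at 10 µM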
#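 System: cell-free luciferase reagent; medium: PBS as buffer for the ATP substrate; doses: test compounds dosed from 2 mM stocks in 100% DMSO; incubation: 10 min, room temperature; measured by: luminescence from luciferase reaction; read-out: luciferase activation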
# PPC-1+TRAIL kill: compounds killing PPC-1 cancer cells with TRAIL present (potentiator screen, no TRAIL-free arm); PPC-1 cells + TRAIL, ATPLite viability luminescence; actives 0.41% (n = 220,000); AID 1443; cell killing (% activity), % at 4 µM or 5 µM;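 active = cell killing above 50% in the first pass at 4 µM, then a duplicate retest at 5 µM averaging 50% or more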;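 note: plate controls were cells with TRAIL plus DMSO for no effect and medium-only wells lacking cells for full effect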
# Starred values were filed as active, the others as inactive; . = no result given. Hits are enriched below; roughly 2.2% of the tested compounds scored in any of these assays.
SMILES,PKD1 kinase inh,C8 TRAIL sens,Wee1 degr inh,FLuc inhib CS,FLuc act counter,PPC-1+TRAIL kill
Cc1ccc(-c2nc(-c3cccnc3)no2)cc1,-4.7,40.3,1.6,66.4*,0.3,26.0
O=C(CSc1nnc(NC(=O)c2ccco2)s1)Nc1ccc2c(c1)OCCO2,-2.0,11.7,0.9,54.6*,0.5,-4.9
Nc1nc(-c2ccc3ccccc3c2)cs1,-5.8,32.6,-0.5,44.2,0.6,33.5
COc1ccc(/C=C2\SC(=N)N(c3nccs3)C2=O)cc1OC,6.3,36.3,-3.1,77.3*,0.2,29.1
O=C(/C=C/[C@H]1O[C@@H](n2cnc3c(NC(=O)c4ccccc4)ncnc32)[C@H](O)[C@@H]1O)NCC1CCCO1 (some centres not stated),.,54.2*,.,.,.,.
CC(O)CC(=O)OC[C@]12CC[C@H]3[C@@](C)(CC[C@H]4C(C)(C)CCC[C@]34C)[C@@H]1CC(C1=CC(=O)OC1O)O2 (some centres not stated),.,86.2*,.,.,.,.
Cc1nn(-c2ccccc2)c(N)c1-c1ccccc1,-4.1,47.3,2.0,73.3*,0.3,33.1
COc1cc(OC)c(NC(=O)c2cncn2-c2ccc(F)cc2)cc1Cl,.,-10.4,.,.,.,.
Cc1c(Cl)cccc1NC(=O)COC(=O)c1c2c(nc3ccccc13)CCN(Cc1ccccc1)C2,-6.2,5.7,2.3,-1.7,1,-3.7
c1ccc(-c2cnc(-c3ccccn3)nn2)cc1,.,57.6*,.,.,.,.
CCOCc1nc(N)nc(N)c1-c1cccc(Cl)c1,.,56.4*,.,.,.,.
Cc1nn(-c2nc3ccccc3s2)c(N)c1-c1ccccc1,-4.8,28.1,2.3,52.2*,0.5,21.3
COc1ccc(OCc2cccc(C(=O)O)c2)cc1,.,61.9*,.,83.1*,0.2,33.6
CC(=O)Nc1cc(-c2ccc(C(=O)N3CCOCC3)cc2)cn2c(-c3cccc(C(F)(F)F)c3)cnc12,.,10.5,.,.,.,.
Cc1c(Cl)cc(C(C)C)c(O)c1CN1CCOCC1,.,-2.2,.,.,.,.
COc1cccc(/C=C2\SC(=S)N(c3cccnc3)C2=O)c1OC,1.1,-0.7,3.2,66.9*,0.3,5.1
CCOC(=O)c1ccc(NC2=CC(=O)C(=O)c3ccccc32)cc1,-3.5,94.0*,1.4,-2.8,1,-2.7
CC(C)CN(Cc1cc(=O)oc2cc(-c3ccccc3)c(O)cc12)CC(C)C,.,36.6,9.3*,.,.,14.3
O=C(NCCc1ccccc1)c1ccc2nccnc2c1,0.4,35.9,6.6,77.0*,0.2,.
CCC(=O)Nc1ccc2oc(-c3cccc(C)c3)nc2c1,-4.7,59.6*,1.0,71.3*,0.3,44.7
CC1=CC(=C2C(=O)c3ccccc3C2=O)C=C(C)N1C,-1.6,13.7,-0.7,17.5,0.8,11.0
N#C/C(=C/c1ccc(N2CCOCC2)o1)c1nc2ccccc2[nH]1,-19.8,43.0,0.8,81.8*,0.2,-35.0
CCC(C)(C)C1CCc2[nH]nc(C(=O)N/N=C(\C)c3ccco3)c2C1 (configuration not stated),.,32.2,-1.0,.,.,21.8
COc1ccc(S(=O)(=O)N2CCN(CC(=O)Nc3cccc(OC)c3)CC2)cc1,.,-23.0,.,.,.,.
O=C1c2ccccc2/C(=C\C#Cc2ccccn2)N1c1ccccc1,.,73.8*,.,.,.,.
SMILES,PKD1 kinase inh,C8 TRAIL sens,Wee1 degr inh,FLuc inhib CS,FLuc act counter,PPC-1+TRAIL kill
Cc1nn2c(N)c(-c3ccccc3)cnc2c1-c1ccc(Cl)cc1,.,5.5,.,.,.,.
N/C(=N\OC(=O)/C=C/c1ccccc1)c1ccccc1,-0.6,43.2,-0.3,85.4*,0.1,-1.8
Cc1cc(C)cc(CC(=O)N2CCC2(C)C(=O)NS(=O)(=O)c2ccc(C(C)(C)C)cc2)c1 (configuration not stated),.,-1.6,.,.,.,.
Cc1cc(NC(=O)c2ccc3c(c2)OCCO3)no1,-14.8,86.6*,0.9,93.3*,0.1,41.7
O=C(N/N=C/c1ccc2c(c1)OCO2)c1cc(-c2ccc(F)cc2)nc2ccccc12,7.1,-10.1,-1.1,13.0,0.9,31.6
O=c1[nH]c(Nc2nc3ccccc3o2)nc2c1CCCC2,9.0,54.8*,-2.3,69.6*,0.3,48.7
COc1ccc(C2NN=C(c3ccc(C)cc3)S2)cc1OC (configuration not stated),5.9,58.9*,4.7,78.9*,0.2,30.7
O=C(NN=Cc1ccc2c(c1)OCO2)c1ccccc1,.,35.7,.,.,.,.
Cc1ccc(-c2csc(C(C#N)=C3CCCC3)n2)cc1,-6.5,21.2,-2.3,32.3,0.7,7.4
COc1ccc(CCC(=O)Nc2cc(S(=O)(=O)N3CCOCC3)ccc2OC(C)C)cc1,.,1.4,.,.,.,.
Cc1cc(C(=O)CSc2ncccn2)c(C)n1-c1cccc(F)c1,1.5,30.9,0.2,53.8*,0.5,13.0
O=C(CCN1CCN(S(=O)(=O)c2ccc(Cl)cc2)CC1)Nc1ccc(F)cc1,.,-28.2,.,.,.,.
CCn1cc(/C=C/C(=O)c2ccc(O)cc2)c(C)n1,1.9,63.7*,-0.9,89.7*,0.1,37.0
C=C1CC2(CC(c3ccccc3)OC(c3ccccc3)C2)OC1=O (configuration not stated),.,64*,.,.,.,.
CCOC(=O)c1ccc(NS(=O)(=O)c2cnc[nH]2)cc1,-6.5,-4.6,11.3*,0.3,1,3.4
O=c1[nH]c(C2CCCN(S(=O)(=O)c3ccccc3F)C2)nc2c1nnn2Cc1ccccc1Cl (configuration not stated),.,-20.2,.,.,.,.
COc1ccc(C(=O)N/N=C/c2ccccc2OC(=O)c2ccccc2)cc1,.,47.3,.,.,.,.
N#C/C(=C(/O)COC(=O)c1ccc(O)cc1)c1nc2ccccc2[nH]1,.,-16.1,8.9*,.,.,8.4
CCN(CC)CCn1c2c(c(SCC(=O)Nc3nc4ccccc4s3)nc1=O)CCC2,.,1.8,.,.,.,.
Cc1cccc(NC(=S)N/N=C/c2ccc([N+](=O)[O-])s2)c1,-6.5,48.1*,-0.1,-4.4,1,1.1
CC(=O)n1cc(Nc2ccccc2C(=O)O)c2ccccc21,-5.1,1.4,1.6,-1.9,1,-0.5
O=C(Nc1nnc(SCC(=O)N2CCOCC2)s1)c1ccccc1,-10.0,75.2*,-2.4,91.8*,0.1,71.1*
O=C1C(=Cc2ccc(F)cc2)CCc2ccccc21,.,80*,.,.,.,.
C/C(=N\NC(=O)c1cccc(N/N=C(\C)c2cc(O)ccc2O)c1)c1cc(O)ccc1O,-3.4,55.4*,1.9,18.3,0.8,20.4
CCCC(=O)Nc1cc(C(=O)N(C)CC(OC)OC)ccc1S(=O)(=O)c1ccc(C)cc1,.,19.8,.,.,.,.
